Shown are actives, neighbours in structure and some others; about 3.5% of the full set was active somewhere.
RGS4 pot: potentiators or activators of RGS4; HEK293 M3R/inducible RGS4, carbachol calcium flux Fluo4; hits give low values; B-score at 10 µM; 0.92% of 310,000 active;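 active = B-score of the integrated calcium signal more than 4 SD below the library mean, with starting fluorescence not abnormally high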;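 note: negative B-score means reduced calcium response which marks RGS4 activation or potentiation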
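System: HEK293 FlpIn-TREx cells, stable M3R, doxycycline-inducible RGS4. Timing: overnight RGS4 induction, 30 min dye load 37 °C, 20 min compound RT. Also added: carbachol, ECmax concentration. Measured by: Fluo4 fluorescence kinetic imaging of calcium. Evaluation: integrated calcium ratio converted to B score.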
RGS4 inh: human RGS4 inhibition; P49798; HEK293 M3R/RGS4 inducible, Fluo-4 calcium flux; hits give high values; triggered by carbachol at its EC20; B-score at 10 µM; 0.45% of 310,000 active;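 active = B-score, a plate-corrected calcium signal, over three deviations above library mean, with baseline fluorescence within five deviations of library mean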;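 note: RGS4 expression induced by doxycycline in cells with stable M3 receptor; B-score is computed from the integrated fluorescence ratio over baseline after carbachol; higher B-score means a larger calcium signal and so more RGS4 inhibition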
Target sequence (P49798 whole entry, looked up): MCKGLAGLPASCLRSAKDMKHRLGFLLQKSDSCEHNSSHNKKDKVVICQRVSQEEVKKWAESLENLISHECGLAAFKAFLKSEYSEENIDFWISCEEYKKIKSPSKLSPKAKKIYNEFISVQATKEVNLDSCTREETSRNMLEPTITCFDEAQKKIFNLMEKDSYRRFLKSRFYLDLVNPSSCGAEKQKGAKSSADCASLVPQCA
MrgX1 PAM: human MrgX1 positive allosteric modulation, primary screen; Q96LB2; AID 588675; 0.63% of 310,000 active; MrgX1-HEK293, Fluo-4 calcium flux, FDSS; hits give high values; B-score at 10 µM;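 active = plate-corrected calcium response at least 3 library SD above typical, normal starting fluorescence, not activating the receptor alone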;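 note: compound read alongside a low EC10 to EC30 dose of BAM8-22 agonist; peak minus trough fluorescence over baseline measured at the second addition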
Target sequence (Q96LB2 whole entry, looked up): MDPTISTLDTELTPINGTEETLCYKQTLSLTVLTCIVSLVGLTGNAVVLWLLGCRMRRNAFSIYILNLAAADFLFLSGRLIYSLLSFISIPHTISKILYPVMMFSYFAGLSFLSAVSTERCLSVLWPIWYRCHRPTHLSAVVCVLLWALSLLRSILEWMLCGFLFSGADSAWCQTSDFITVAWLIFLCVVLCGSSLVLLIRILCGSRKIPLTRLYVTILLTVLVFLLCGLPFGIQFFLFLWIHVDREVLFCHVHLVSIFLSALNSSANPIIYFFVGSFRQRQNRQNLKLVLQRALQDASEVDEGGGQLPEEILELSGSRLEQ
MrgX1 antagonist: antagonists of human MrgX1 receptor | AID 588676 | MRGX1-HEK293 calcium flux, Fluo-4, BAM8-22 antagonism; hits give low values | B-score at 10 µM | 1.3% of 310,000 active;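 active = calcium-response B-score plate-corrected more than 3 library SD below zero, starting fluorescence within 5 deviations, no agonist response on first addition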;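 note: peak minus trough fluorescence over baseline after final BAM8-22 challenge near maximal dose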
MrgX1 agonist: activates human MrgX1 receptor signaling | B-score at 10 µM | MrgX1-HEK293 cells, Fluo-4 calcium fluorescence, agonist mode; hits give high values | 0.44% of 310,000 active;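 active = calcium response B-score plate-corrected fluorescence ratio at least 3 library SD, with starting fluorescence B-score inside 5 SD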
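Test system: Stable human MrgX1 HEK293 cell line | Schedule: Overnight plating before 1 h dye loading | Read-out basis: Baseline-normalised fluorescence change ratio, B-scored | Detection: Kinetic calcium dye fluorescence, Fluo-4 NW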
MrgX1 PAM conf: confirmation of human MrgX1 receptor positive allosteric modulators; shares compounds with MrgX1 PAM; 13% of 1,200 active; MrgX1-HEK293, Fluo-4 calcium fluorescence, FDSS; activation (ratio percentage), % at 10 µM;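 active = ratio at least 3 SD above the weak peptide control, stable starting fluorescence, no direct agonism earlier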;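 note: compound followed by low BAM8-22 agonist challenge near EC20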
MrgX1 antag conf: human MrgX1 receptor antagonism, re-confirmation screen; remaining BAM8-22 calcium response % of control (hits give low values), % at 10 µM; 19% of 2,300 active; shares compounds with MrgX1 antagonist; MrgX1-HEK293, BAM8-22 calcium flux, Fluo-4; hits give low values; AID 602420;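 active = remaining agonist calcium response no higher than 100% minus 3 SD of agonist-only control wells, with starting fluorescence near control levels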;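 note: agonist BAM8-22 given at a near maximal EC90 to ECmax level; peak minus minimum fluorescence divided by baseline after agonist addition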
HEK293 Ca flux: counter-screen for MrgX1 antagonists: effect in parental HEK293 cells; fluorescence ratio F(max-min)/F0 at 10 µM; 2% of 4,000 active; shares compounds with MrgX1 antagonist; Fluo-4 calcium fluorescence, FDSS;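 active = duplicate-averaged calcium fluorescence ratio at least three times the standard deviation of buffer wells, a nonspecific response in parental cells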
HEK293 Ca counter: MrgX1 allosteric activator counter-screen hit in parental HEK293 cells; AID 624114; parental HEK293 calcium flux, Fluo-4 fluorescence ratio; hits give high values; shares compounds with MrgX1 antagonist; 0.4% of 4,000 active; fluorescence ratio F(max-min)/F0 at 10 µM;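 active = calcium fluorescence ratio, averaged over duplicates, at least 3 SD of the buffer-well ratio, meaning a nonspecific response in receptor-free cells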;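 note: untransfected parental HEK293 lacking MrgX1 used as counterscreen for MrgX1 allosteric activators; fluorescence change taken during the second addition on a kinetic imager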
HEK293 Ca cntr2: counter-screen for MrgX1 activators: effect in parental HEK293 cells; shares compounds with MrgX1 antagonist; Fluo-4 calcium fluorescence (FDSS); hits give high values; fluorescence ratio F(max-min)/F0 at 10 µM; 8.7% of 4,000 active;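 active = calcium fluorescence ratio at least three times the spread of buffer wells, meaning a non-specific response in parental cells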
* = called active by the depositor; i = inactive; . = no result shown.

SMILES	RGS4 pot	RGS4 inh	MrgX1 PAM	MrgX1 antagonist	MrgX1 agonist	MrgX1 PAM conf	HEK293 Ca flux	HEK293 Ca counter	HEK293 Ca cntr2	others
CCOC(=O)c1c(-c2ccccc2)nc2ccc(C)cn12	i	i	9.5*	i	i	i	i	i	i
COc1cc(CNC(C)(C)CO)ccc1OCC(=O)NC(C)(C)C	i	i	i	i	i	.	.	.	.
CC(C)CN(C(=O)COC(=O)COc1ccc2c(c1)CCC2)c1c(N)n(Cc2ccccc2)c(=O)[nH]c1=O	i	i	i	i	i	.	.	.	.
CCC(C)c1ccccc1N1CC(C(=O)Nc2ccc(C)c(S(=O)(=O)N3CCOCC3)c2)CC1=O (configuration not stated)	i	i	i	i	i	.	.	.	.
Clc1ccc(Cn2c(CN3CCCC3)nc3ccccc32)cc1	i	i	i	i	i	.	.	.	.
COc1ccc(-c2csc(NC(=O)C3CSC4(C)CCC(=O)N34)n2)cc1OC (configuration not stated)	i	i	10.8*	i	i	9.1%*	i	i	i
O=C(Nc1ccccc1)Nc1ccc(Cl)c(S(=O)(=O)N2CCOCC2)c1	i	i	7.75*	-8.11*	i	i	i	i	i	MrgX1 antag conf=i
CCn1nc(C)c(CCC(=O)O)c1C	i	i	10.1*	i	i	i	i	i	i
Cc1sc(NC(=O)c2ccco2)c(CN2CCN(Cc3ccccc3)CC2)c1C	i	i	i	i	i	.	.	.	.
CC(C)c1csc(CN2CCCC(CNC(=O)c3cccc4ccccc34)C2)n1 (configuration not stated)	i	i	i	i	i	.	.	.	.
NC(=O)c1sc2nc(-c3cccs3)ccc2c1N	i	i	i	i	i	.	.	.	.
CCN1CCN(CCNC(=O)c2ccc3c(c2)N(Cc2ccc(F)cc2)C(=O)/C(=C/c2ccccc2)S3)CC1	i	i	20.9*	-16*	i	i	i	i	i	MrgX1 antag conf=65.7%*
OCc1cn(-c2ccccc2)nc1-c1ccc2c(c1)OCCO2	i	i	39.1*	i	i	21.4%*	i	i	i
O=S(=O)(c1ccc(Br)s1)N1CCN(c2ccc(F)cc2)CC1	i	i	i	i	i	.	.	.	.
CS(=O)(=O)N1N=C(c2cccs2)CC1c1ccc(F)cc1 (configuration not stated)	i	i	21*	i	i	i	i	i	i
CC(NC(=O)CNC(=O)c1cccc(Cl)c1)c1ccccc1 (configuration not stated)	i	i	i	i	i	.	.	.	.
Cc1ccc(Nc2ncnc3sccc23)c(C)c1	i	i	7.98*	i	i	i	i	i	i
Cc1[nH]c2ccccc2c1/C=N/NC(N)=S	i	i	i	i	i	.	.	.	.
CSc1ccccc1NC(=O)c1ccccc1N(C)S(C)(=O)=O	i	i	8.17*	i	i	10.0%*	i	i	i
COc1ccc(NC2CCCN(C(=O)c3ccc4[nH]c(C)c(C)c4c3)C2)cc1OC (configuration not stated)	i	i	i	i	i	.	.	.	.
COc1ccc(Cl)cc1NC(=O)CN(C)C(=O)c1ccc(N2CCCCC2)c([N+](=O)[O-])c1	i	i	i	i	i	.	.	.	.
CC(NS(=O)(=O)/C=C/c1ccccc1)C(=O)O (configuration not stated)	i	i	10.4*	i	i	i	i	i	i
COc1cc(C(=O)CCN2CCC(c3ccccc3)C2)cc(OC)c1OC (configuration not stated)	i	i	i	i	i	.	.	.	.
Cc1ccc(OCc2n[nH]c(=S)n2-c2ccc(Br)cc2)cc1	i	i	7.6*	i	i	i	i	i	i
Cc1ccc(OCC(=O)Nc2ccc(N3CCN(C(=O)c4ccco4)CC3)cc2)cc1C	i	i	10.2*	i	i	i	i	i	i
SMILES	RGS4 pot	RGS4 inh	MrgX1 PAM	MrgX1 antagonist	MrgX1 agonist	MrgX1 PAM conf	HEK293 Ca flux	HEK293 Ca counter	HEK293 Ca cntr2	others
COc1ccc(OC)c(CN2CCN(C(=O)c3ccc(NS(=O)(=O)c4cccc([N+](=O)[O-])c4)cc3)CC2)c1	i	i	19.9*	i	i	38.0%*	i	i	i
Nc1c2c(nc3ccc(Br)cc13)N(Cc1ccccc1)CC2	i	i	8.32*	i	i	i	i	i	i
Cc1ccc(-c2csc(NC(=O)C3CC=CCC3C(=O)O)c2C(=O)OC(C)C)cc1 (configuration not stated)	i	i	7.3*	i	i	i	i	i	i
Cc1cc(C)cc(NC(=O)Nc2ccc3c(c2)N(C)C(=O)CS3)c1	i	i	i	i	i	.	.	.	.
C=CCSc1nnc(-c2ccccc2N=Cc2c(C)[nH]n(-c3ccccc3)c2=O)c(=O)[nH]1	i	i	8.66*	i	i	i	i	i	i
CCNc1nc2[nH]c(=O)c3c(c2s1)OC(N)=C(C#N)C3c1ccc(C)cc1 (configuration not stated)	i	i	15.9*	i	i	i	i	i	51.4*
Cc1nnc(NC(=O)c2ccc(S(=O)(=O)N3CCOCC3)cc2)s1	i	i	9.83*	i	i	i	i	i	i
CSCC[C@H](NC(=O)[C@@H]1Cc2ccccc2CN1)C(=O)NC1CCCC1	i	i	8.5*	i	i	i	i	i	i
CCOC(=O)Cc1csc(NC(=O)/C=C/c2ccc(OC)cc2)n1	i	i	i	i	i	.	.	.	.

Screening data (PubChem BioAssay)
